In PubChem BioAssay:
The source made the active and inactive calls.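 How the source made its calls, unless noted: active means viability at or under a set limit in both replicates, limit being median viability minus 3 SD (cut at about 48% in these data, passing the limit was not always enough); inconclusive means at or under the limit in just one replicate; inactive means at or above the limit in both replicates.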

Legend:
[1] = reduced viability of SK-BR-3 breast cancer cells – cell-based, 24 h, human, pilot screen (AID 572;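 active means viability at or below 10% of carrier control in both of two separate runs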;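 further: compound exposure lasted between 18 and 24 h rather than exactly 24 h; 100% = carrier-treated control wells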); settings: SK-BR-3 viability, CellTiter-Glo luminescence, at 10 µM, stronger effect = lower value
[2] = HUVEC growth inhibition – cell-based, human, primary screen (AID 575;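 active means viability at or below 30% in both replicate assays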;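 further: 100% = median of untreated cell wells with 0.1% DMSO on each plate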); settings: HUVEC proliferation, CellTiter-Glo luminescence, 72 h; at 10 µM; stronger effect = lower value
Summary of the method: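 Material: primary human umbilical vein endothelial cells / Schedule: 72 h exposure, 37 °C, 5% CO2, 30 min RT equilibration / Signal: ATP-based CellTiter-Glo luminescent read / Read-out basis: percent of median DMSO-control luminescence / Control set: 32 DMSO-only cell-control wells (high), 32 MePR drug-control wells (low) per plate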

[3] = H69AR cell proliferation blockers – human, duplicate replicates, primary screen (AID 580); settings: H69AR lung tumor cells viability, ATP luminescence, 72 h; at 10 µM; stronger effect = lower value;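 further: 100% = mean luminescence of untreated wells and 0% = no signal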
[4] = MRP1 drug-resistance reversers in H69AR cells – cell-based, doxorubicin co-treatment, pilot screen (AID 601;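 active means viability loss from added drug above about 55%, and viability with drug at most 40%, in both replicates, limit read from the data, passing the limit was not always enough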); settings: CellTiter-Glo, 72 h, at 10 µM; for differential viability (reversal): stronger effect = higher value
[5] = yeast transport mutant growth inhibition pilot in 384-well plates, post-Golgi transport modulator project (AID 636; in the data active means inhibition above about 31%); settings: absorbance 615 nm, about 18 h, stronger effect = higher value
[6] = growth suppression of yeast trafficking mutant, preliminary HTS, modulators of trafficking downstream of Golgi apparatus project, 1536-format plate, OD 615 nm (AID 637; in the data active means inhibition above about 30%); settings: yeast transport mutant growth, absorbance 615 nm, 18 h; stronger effect = higher value
[7] = H69AR cells + 2 uM doxorubicin, measured here: viability with 2 uM doxorubicin, stronger effect = lower value
[8] = H69AR cells, compound alone cytotoxicity

For `O=C(Cc1nc2ccccc2s1)c1ccc(O)cc1O`, the viability [1] was 100% (inactive), the viability [2] was 87.3% (inactive) and the viability [3] was 90.8% (inactive). For the same molecule, the differential viability (reversal) ([4]; H69AR cells + 2 uM doxorubicin) was 4.72% (inactive), the viability [4, 7] was 86% and the viability [4, 8] was 90.8%. The inhibition [5] was -4.53% (inactive) and the inhibition [6] was -0.18% (inactive).
For `COc1cc2c(cc1OC)CN(C(=O)COc1ccc(C)c(C)c1)CC2`, the viability [1] was 94% (inactive), the viability [2] was 91.4% (inactive) and the viability [3] was 83.9% (inactive). The differential viability (reversal) ([4]; H69AR cells + 2 uM doxorubicin) was -5.58% (inactive), the viability [4, 7] was 89.5% and the viability [4, 8] was 83.9%. The inhibition [5] was -7.95% (inactive) and the inhibition [6] was 1.29% (inactive).
For `CCSCc1nnc(SCC(=O)Nc2cccc(SC)c2)n1C`, the viability [1] was 66% (inactive), the viability [2] was 84.3% (inactive) and the viability [3] was 90.3% (inactive). For the same molecule, the differential viability (reversal) ([4]; H69AR cells + 2 uM doxorubicin) was -14.9% (inactive), the viability [4, 7] was 105% and the viability [4, 8] was 90.3%. The inhibition [5] was -6.58% (inactive) and the inhibition [6] was -0.18% (inactive).
In the case of `O=C(Nc1ccc(Br)c2cccnc12)c1ccc(Cn2cc(Cl)cn2)o1`, the viability [1] is reported as 156% (inactive), the viability [2] is reported as 43% (inactive) and the viability [3] is reported as 87.4% (inactive). The differential viability (reversal) ([4]; H69AR cells + 2 uM doxorubicin) was 9.23% (inactive), the viability [4, 7] was 78.2% and the viability [4, 8] was 87.4%. The inhibition [5] was -1.56% (inactive) and the inhibition [6] was -3.44% (inactive).
For `CN(C)c1ccc(NC(=O)Nc2cccc(Cl)c2)cc1`, the viability [1] was 83% (inactive), the viability [2] was 99.9% (inactive) and the viability [3] was 88.7% (inactive). For the same molecule, the differential viability (reversal) ([4]; H69AR cells + 2 uM doxorubicin) was 3.98% (inactive), the viability [4, 7] was 84.7% and the viability [4, 8] was 88.7%. For the same molecule, the inhibition [5] was -6.71% (inactive) and the inhibition [6] was 4.55% (inactive).
For `O=S(=O)(NC1CCCCC1NS(=O)(=O)c1ccc(F)cc1)c1ccc(F)cc1` (configuration not stated), the viability [1] was 106% (inactive), the viability [2] was 91.2% (inactive) and the viability [3] was 94.1% (inactive). For the same molecule, the differential viability (reversal) ([4]; H69AR cells + 2 uM doxorubicin) was -1.67% (inactive), the viability [4, 7] was 95.8% and the viability [4, 8] was 94.1%. The inhibition [5] was -4.68% (inactive) and the inhibition [6] was 6.07% (inactive).
In the case of `CCCc1cc(N2CCCC2)n2nc(C)c(-c3ccccc3)c2n1`, the viability [1] is reported as 64% (inactive), the viability [2] is reported as 94.7% (inactive) and the viability [3] is reported as 76.6% (inactive). For the same molecule, the differential viability (reversal) ([4]; H69AR cells + 2 uM doxorubicin) was -3.64% (inactive), the viability [4, 7] was 80.2% and the viability [4, 8] was 76.6%. The inhibition [5] was -4.93% (inactive) and the inhibition [6] was 5.27% (inactive).
With `O=C(Nc1ccc(N2CCOCC2)cc1)Nc1ccc2nc(-c3ccco3)c(-c3ccco3)nc2c1` the viability [1] was 71.5% (inactive), the viability [2] was 16.6% (active) and the viability [3] was 13.5% (active). For the same molecule, the differential viability (reversal) ([4]; H69AR cells + 2 uM doxorubicin) was -8.11% (inactive), the viability [4, 7] was 21.6% and the viability [4, 8] was 13.5%. For the same molecule, the inhibition [5] was -7.73% (inactive) and the inhibition [6] was -1.45% (inactive).
For `O=C(O)CSC1CC(=O)N(c2ccc(Cl)c(Cl)c2)C1=O` (configuration not stated), the viability [1] was 104% (inactive), the viability [2] was 109% (inactive) and the viability [3] was 98.8% (inactive). The differential viability (reversal) ([4]; H69AR cells + 2 uM doxorubicin) was 7.75% (inactive), the viability [4, 7] was 91.1% and the viability [4, 8] was 98.8%. For the same molecule, the inhibition [5] was -8.38% (inactive) and the inhibition [6] was 0.36% (inactive).
With `COc1ccc(C(=O)CSc2nnc(-c3ccc(C)cc3)o2)cc1` the viability [1] was 97% (inactive), the viability [2] was 110% (inactive) and the viability [3] was 86.4% (inactive). For the same molecule, the differential viability (reversal) ([4]; H69AR cells + 2 uM doxorubicin) was -2.64% (inactive), the viability [4, 7] was 89% and the viability [4, 8] was 86.4%. The inhibition [5] was 4% (inactive) and the inhibition [6] was 5.09% (inactive).
For `COc1ccc(OC)c(S(=O)(=O)Nc2ccc(O)c3ccccc23)c1`, the viability [1] was 6% (active), the viability [2] was 3.38% (active) and the viability [3] was 1.73% (active). For the same molecule, the differential viability (reversal) ([4]; H69AR cells + 2 uM doxorubicin) was -0.325% (inactive), the viability [4, 7] was 2.06% and the viability [4, 8] was 1.73%. The inhibition [5] was -2.5% (inactive) and the inhibition [6] was -5.33% (inactive).
In the case of `C=CCOC(=O)CC(NC(=O)c1ccccc1)c1ccccc1` (configuration not stated), the viability [1] is reported as 110% (inactive), the viability [2] is reported as 108% (inactive) and the viability [3] is reported as 105% (inactive). The differential viability (reversal) ([4]; H69AR cells + 2 uM doxorubicin) was 19.7% (inactive), the viability [4, 7] was 85.3% and the viability [4, 8] was 105%. The inhibition [5] was -3.73% (inactive) and the inhibition [6] was -5.45% (inactive).
With `COC(=O)c1ccccc1NC(=O)CN1CCC(n2nnc3cc(F)ccc32)CC1` the viability [1] was 64% (inactive), the viability [2] was 94.9% (inactive) and the viability [3] was 100% (inactive). The differential viability (reversal) ([4]; H69AR cells + 2 uM doxorubicin) was 10.3% (inactive), the viability [4, 7] was 89.7% and the viability [4, 8] was 100%. The inhibition [5] was -6.16% (inactive) and the inhibition [6] was -1.27% (inactive).
In the case of `COCCN(Cc1cc2cc3c(cc2n2nnnc12)OCO3)C(=O)c1ccccc1F`, the viability [1] is reported as 94% (inactive), the viability [2] is reported as 113% (inactive) and the viability [3] is reported as 101% (inactive). The differential viability (reversal) ([4]; H69AR cells + 2 uM doxorubicin) was 2.13% (inactive), the viability [4, 7] was 99.3% and the viability [4, 8] was 101%. The inhibition [5] was -6.35% (inactive) and the inhibition [6] was -7.27% (inactive).
In the case of `O=C(CN1CCN(Cc2ccccc2)CC1)Nc1ccc(Cl)cn1`, the viability [1] is reported as 94% (inactive), the viability [2] is reported as 88.8% (inactive) and the viability [3] is reported as 85.1% (inactive). The differential viability (reversal) ([4]; H69AR cells + 2 uM doxorubicin) was -1.43% (inactive), the viability [4, 7] was 86.5% and the viability [4, 8] was 85.1%. The inhibition [5] was -8.08% (inactive) and the inhibition [6] was 4.35% (inactive).
With `CC(C)Oc1ccc2c(=O)c(-c3ccccc3)coc2c1` the viability [1] was 121% (inactive), the viability [2] was 87% (inactive) and the viability [3] was 89.7% (inactive). The differential viability (reversal) ([4]; H69AR cells + 2 uM doxorubicin) was 6.81% (inactive), the viability [4, 7] was 82.8% and the viability [4, 8] was 89.7%. The inhibition [5] was -1.04% (inactive) and the inhibition [6] was -0.17% (inactive).
With `CC(=O)c1ccccc1NS(=O)(=O)c1c(C)nn(-c2ccccc2)c1C` the viability [1] was 99% (inactive), the viability [2] was 77.6% (inactive) and the viability [3] was 88.3% (inactive). The differential viability (reversal) ([4]; H69AR cells + 2 uM doxorubicin) was -5% (inactive), the viability [4, 7] was 93.3% and the viability [4, 8] was 88.3%. The inhibition [5] was -3.11% (inactive) and the inhibition [6] was -4.55% (inactive).
In the case of `COc1cc(SC)ccc1C(=O)Nc1ccccc1C#N`, the viability [1] is reported as 75% (inactive), the viability [2] is reported as 79.6% (inactive) and the viability [3] is reported as 70.5% (inactive). The differential viability (reversal) ([4]; H69AR cells + 2 uM doxorubicin) was -25.8% (inactive), the viability [4, 7] was 96.3% and the viability [4, 8] was 70.5%. For the same molecule, the inhibition [5] was -7.4% (inactive) and the inhibition [6] was 0.91% (inactive).
With `CN1[C@@H]2CC(OC(=O)[C@H](CO)c3ccccc3)C[C@H]1[C@@H]1O[C@@H]12` (some centres not stated) the viability [1] was 104% (inactive), the viability [2] was 96.7% (inactive) and the viability [3] was 102% (inactive). For the same molecule, the differential viability (reversal) ([4]; H69AR cells + 2 uM doxorubicin) was 6.26% (inactive), the viability [4, 7] was 95.3% and the viability [4, 8] was 102%. For the same molecule, the inhibition [5] was -2.08% (inactive) and the inhibition [6] was -2.83% (inactive).
For `COc1ccc(NC(=O)CSc2nc(C)cc(C(F)(F)F)n2)cc1`, the viability [1] was 91% (inactive), the viability [2] was 103% (inactive) and the viability [3] was 87.4% (inactive). For the same molecule, the differential viability (reversal) ([4]; H69AR cells + 2 uM doxorubicin) was 3.33% (inactive), the viability [4, 7] was 84.1% and the viability [4, 8] was 87.4%. The inhibition [5] was -6.44% (inactive) and the inhibition [6] was -4.91% (inactive).
With `O=C(CCn1c(=O)oc2ccccc21)N1CCCCCC1` the viability [1] was 112% (inactive), the viability [2] was 99% (inactive) and the viability [3] was 98.3% (inactive). The differential viability (reversal) ([4]; H69AR cells + 2 uM doxorubicin) was 5.09% (inactive), the viability [4, 7] was 93.3% and the viability [4, 8] was 98.3%. The inhibition [5] was 0.95% (inactive) and the inhibition [6] was -1.64% (inactive).
For `COc1cc(NS(=O)(=O)c2ccc(N)cc2)ncn1`, the viability [1] was 107% (inactive), the viability [2] was 75% (inactive) and the viability [3] was 92% (inactive). The differential viability (reversal) ([4]; H69AR cells + 2 uM doxorubicin) was 27% (inactive), the viability [4, 7] was 65% and the viability [4, 8] was 92%. For the same molecule, the inhibition [5] was -1.56% (inactive) and the inhibition [6] was 2.5% (inactive).
With `Cc1cc(NS(=O)(=O)c2ccc(NC(=O)COc3ccc(Cl)cc3)cc2)no1` the viability [1] was 100% (inactive), the viability [2] was 107% (inactive) and the viability [3] was 84.1% (inactive). For the same molecule, the differential viability (reversal) ([4]; H69AR cells + 2 uM doxorubicin) was -1.13% (inactive), the viability [4, 7] was 85.2% and the viability [4, 8] was 84.1%. The inhibition [5] was -9.32% (inactive) and the inhibition [6] was -5.27% (inactive).
For `Cc1c(C(=O)N2CCN(c3ccccc3)CC2)sc2ncnc(N3CCN(c4ccccc4)CC3)c12`, the viability [1] was 88% (inactive), the viability [2] was 82.5% (inactive) and the viability [3] was 93% (inactive). The differential viability (reversal) ([4]; H69AR cells + 2 uM doxorubicin) was -4.17% (inactive), the viability [4, 7] was 97.2% and the viability [4, 8] was 93%. For the same molecule, the inhibition [5] was 0.13% (inactive) and the inhibition [6] was -4.59% (inactive).
